Assay results pooled from the literature.
Each line is one published result; the experiments were not run side by side.
Target: Cyclin-dependent kinase 11B (CDK11B, Homo sapiens, UniProt P21127)
Technique: competition with immobilised ligand

O=C(Nc1c[nH]nc1C(=O)NC1CCNCC1)c1cc(F)cc(F)c1 gave a remaining binding of 86% (binding; 1 µM).
The remaining binding of c1cncc(-c2cccc(Nc3nccc(NC4CCCCC4)n3)c2)c1 is reported as 80% (binding; 10 µM).
For CN(C)c1ncc(F)c(-c2cnn3ncccc23)n1, the remaining binding was 100% (binding; 1 µM).
COc1cnc(Nc2cccc(S(N)(=O)=O)c2)nc1N1CCN(c2ccccc2)C(=O)C1 gave a remaining binding of 100% (binding; 1 µM).
CSc1cccnc1N1CCN(Cc2nc3ccccc3[nH]2)CC1 has a remaining binding of 100% (cell-free assay; 1 µM).
O=C(c1ccc(Nc2ncc(Cl)c(-c3cc4ccccc4s3)n2)cc1)N1CCC(N2CCCC2)CC1 gave a remaining binding of 80% (binding; 1 µM).
CC(=O)N1CCC(c2ccc(C(=O)NC(=N)N)cc2C(F)(F)F)CC1 has a remaining binding of 100% (cell-free assay; 1 µM).
The remaining binding of Nc1ncc2c(n1)-c1c([nH]c3ccc(C#CC4CC4)cc13)CCCC2 is reported as 91% (binding; 1 µM).
CN(C)c1nccc(-c2cnn3ncccc23)n1 gave a remaining binding of 100% (binding; 1 µM).
For FC(F)(F)Oc1cccc(-c2cnc3ccc(-c4ccncc4)nn23)c1, the remaining binding was 100% (cell-free assay; 5 µM).
C[C@@H]1CCN(c2nccc(-c3cnn4ncccc34)n2)C1 has a remaining binding of 97% (binding; 1 µM).
C=CC(=O)N1CCC(C(=O)NCC(=O)N2CCN(c3nc(-c4cnc(N)nc4C(F)F)nc(N4CCOCC4)n3)CC2)CC1 has a remaining binding of 100% (binding; 1 µM).
O=C(c1ccc(Nc2ncc(Cl)c(-c3ccc(Cl)s3)n2)cc1)N1CCC(N2CCCC2)CC1 has a remaining binding of 46% (binding; 1 µM).
CNCc1ccccc1-c1csc([C@H](C)Nc2nc(C)nc3cc(OC)c(OC)cc23)c1 has a remaining binding of 100% (cell-free assay; 1 µM).
The remaining binding of O=C(c1ccc(Nc2nccc(-c3cc4ccccc4s3)n2)cc1)N1CCC(N2CCCC2)CC1 is reported as 71% (binding; 1 µM).
COc1ccnn2ncc(-c3ccnc(N(C)C)n3)c12 has a remaining binding of 100% (binding; 1 µM).
Cc1c(NC(=O)c2cc(C(N)=O)nc3cc(F)ccc23)c(C(F)(F)F)nn1Cc1ccc(C#N)cc1 gave a remaining binding of 94% (cell-free assay; 1 µM).
The remaining binding of c1cnn2ncc(-c3ccnc(N4CCC45COC5)n3)c2c1 is reported as 91% (binding; 1 µM).
CO[C@H]1CC[C@H](CNc2ccc(S(=O)(=O)NC(=O)c3ccc(N4CCN(CC5=C(c6ccc(Cl)cc6)CC(C)(C)CC5)CC4)cc3Oc3cnc4[nH]ccc4c3)cc2[N+](=O)[O-])CC1 gave a remaining binding of 98% (cell-free assay; 1 µM).
For N[C@H]1CCN(c2nccc(-c3cnn4ncccc34)n2)C1, the remaining binding was 100% (binding; 1 µM).
For N#CC1(c2ccccn2)CCN(Cc2cc(C(=O)N3CCCC3)c(=O)n3ccccc23)CC1, the remaining binding was 80% (cell-free assay; 1 µM).
